Blank lines part the entries; values can stand above or below the molecule they belong to. Calls of active or inactive are those of the source. The calls are words filed in the database; no cut-off is given here.
Legend:
[1] = target: Carbonic anhydrase 2 (Homo sapiens) (UniProt P00918); assay: Binding affinity to human 7-diethylaminocoumarin labelled carbonic anhydrase2 after 48 hrs by SDS-PAGE/fluorescence gel imaging
Method in brief: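 Purified human CAII (40 µM) was incubated with the Dc-tosyl reagent (80 µM) in 50 mM HEPES, pH 7.2, at 37 °C. Control reactions held EZA (400 µM) or GSH (10 mM). Samples were resolved by SDS-PAGE, read by in-gel fluorescence imaging, then stained with CBB.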

[2] = target: Carbonic anhydrase 2 (Homo sapiens) (UniProt P00918); assay: Activity at human carbonic anhydrase2 assessed as hydrolysis of p- nitrophenyl acetate
[3] = Toxicity in human RBC assessed as hemolysis; assay type: cell-based; conditions: erythrocyte
[4] = target: Carbonic anhydrase 2 (Mus musculus) (UniProt P00920); assay: Binding affinity to endogenously expressed carbonic anhydrase2 in Slc:ICR mouse using syreptavidin-horseradish peroxidase conjugate by Western blot analysis
Method in brief: (§1)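 Male SPF Slc:ICR mice, 8 weeks old, received the biotin probe intravenously (100 µM in 0.5 mL PBS), and tail-vein blood was drawn at 4, 8 and 20 h. For ex vivo runs, EDTA-treated whole blood was diluted two-fold in PBS and held with 5 µM probe, ±500 µM EZA, at 35 °C for 20 h. Lysis used NP-40 buffer with 0.5 mM EZA, followed by 15% SDS-PAGE and PVDF blotting. Biotin was detected with SAv-HRP chemiluminescence; the membrane was reprobed with anti-mouse CAII plus anti-goat IgG-HRP.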

[5] = target: Carbonic anhydrase 2 (Mus musculus) (UniProt P00920); assay: Binding affinity to endogenously expressed carbonic anhydrase2 in Slc:ICR mouse using anti-mouse CA2 antibody by Western blot analysis; method in brief: as §1
Jurkat = assay: Cytotoxicity against in human Jurkat cells after 18 hrs by MTT assay; assay type: cell-based
Method in brief: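 Jurkat cells, maintained in RPMI 1640 with 10% FBS at 37 °C under 5% CO2, were treated at 4 × 10^6 cells per 1 mL serum-free RPMI 1640 with probe (4 µM) at 37 °C for 18 h. Viability was read by MTT assay.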

[6] = target: Peptidyl-prolyl cis-trans isomerase FKBP1A (Homo sapiens) (UniProt P62942); assay: Binding affinity to human FKBP12 in Jurkat cells at 11 uM after 24 hrs using anti-human FKBP12 antibody; assay type: cell-based; conditions: 4 uM, in the assay text read “at 4 uM after 18 hrs” for “at 11 uM after 24 hrs”
Peptidyl-prolyl cis-trans isomerase FKBP1A (Homo sapiens), sequence (P62942 whole entry): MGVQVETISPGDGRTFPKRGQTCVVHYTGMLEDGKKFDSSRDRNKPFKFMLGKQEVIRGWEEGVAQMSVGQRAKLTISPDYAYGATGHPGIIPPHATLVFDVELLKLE

Activity [1]: 75% | 1/Km [2]: 2.38 ×10² /M
Compound: CCN(CC)c1ccc2cc(C(=O)NCCOCCOS(=O)(=O)c3cccc(C(=O)NCCCCCNC(=O)c4ccc(S(N)(=O)=O)cc4)c3)c(=O)oc2c1
Activity [3]: Non-toxic

Activity [4]: inactive | Activity [5]: inactive
Compound: O=C(CCCC[C@@H]1SC[C@@H]2NC(=O)N[C@@H]21)NCCOCCOCCOS(=O)(=O)c1cccc(C(=O)NCCCCCNC(=O)c2ccccc2)c1

Activity [6]: Active
Compound: CCC(C)(C)C(=O)C(=O)N1CCCC[C@H]1C(=O)O[C@H](CCc1ccc(OC)c(OC)c1)c1cccc(OCC(=O)NCCNC(=O)c2cccc(S(=O)(=O)OCCOCCOCCNC(=O)CCCC[C@@H]3SC[C@@H]4NC(=O)N[C@@H]43)c2)c1
Activity (Jurkat): Non-toxic

Activity [4]: Active | Activity [5]: Active
Compound: NS(=O)(=O)c1ccc(C(=O)NCCCCCNC(=O)c2cccc(S(=O)(=O)OCCOCCOCCNC(=O)CCCC[C@@H]3SC[C@@H]4NC(=O)N[C@@H]43)c2)cc1

From ChEMBL document CHEMBL1212715, “Ligand-directed tosyl chemistry for protein labeling in vivo” (Nat Chem Biol, 2009)
